Screening results as filed in PubChem BioAssay.
APJ ag = agonists of human APJ apelin receptor. activation, % at 20 µM. CHO-K1 APJ PathHunter beta-arrestin, luminescence; 0% DMSO wells, 100% apelin. actives 0.11% (n = 330,000);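 active = activation more than six SD over the plate average, tested at 20 µM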;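 note: 0% = DMSO alone and 100% = apelin-13 at 10 nM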
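Assay system: CHO-K1 cells stably expressing ProLink-tagged human APJ and arrestin–beta-gal acceptor. Compound dosing: 20 µM single point, 1% DMSO. Times: 16-18 h seeding, 90 min dark compound exposure, 60 min detection. Detection: beta-gal luminescence. Evaluation: APJ–arrestin association signal. Controls: negative DMSO alone, positive Apelin-13 at 10 nM.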
CCR6 antagonist = CCR6 (human) receptor antagonism; AID 493098; P51684; CHO-K1 CCR6 PathHunter beta-arrestin, luminescence, CCL20-stimulated; inhibition, % at 20 µM; actives 0.49% (n = 340,000);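 active = compounds whose inhibition of the agonist-driven luminescence signal at 20 µM reaches about 50%, limit read from the data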;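 note: cells stimulated with CCL20 at 14 nM final; plate controls were DMSO with CCL20 for no effect and DMSO without agonist for full effect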
Target sequence (P51684 whole entry, looked up): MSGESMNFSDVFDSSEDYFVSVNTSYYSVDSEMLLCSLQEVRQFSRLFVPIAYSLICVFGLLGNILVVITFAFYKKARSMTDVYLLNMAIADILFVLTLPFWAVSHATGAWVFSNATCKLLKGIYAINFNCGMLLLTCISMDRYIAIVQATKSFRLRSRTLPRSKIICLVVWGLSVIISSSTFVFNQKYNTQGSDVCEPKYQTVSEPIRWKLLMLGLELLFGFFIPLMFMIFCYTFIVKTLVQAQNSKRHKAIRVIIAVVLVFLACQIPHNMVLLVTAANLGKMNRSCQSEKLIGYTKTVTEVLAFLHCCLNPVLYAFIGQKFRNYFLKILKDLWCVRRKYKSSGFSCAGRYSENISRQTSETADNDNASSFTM
EBI2 antag = blocks human EBI2 receptor beta-arrestin signaling | P32249 | EBI2 beta-arrestin recruitment, luminescence, 7a,25-OHC stimulated | inhibition, % at 5 µM | actives 0.81% (n = 360,000); in the data active = inhibition above about 38%;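 note: enzyme fragment complementation signal reports receptor beta-arrestin coupling in cells; 0% = agonist plus DMSO wells and 100% = wells without agonist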
CXCR6 inh = blocks human CXCR6 beta-arrestin recruitment; O00574; CHO-K1 PathHunter CXCR6 beta-arrestin, luminescence; inhibition, % at 20 µM; actives 0.36% (n = 360,000); AID 602244; in the data active = inhibition above about 34%, passing the limit was not always enough;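 note: antagonist mode with CXCL16 agonist at 10 nM final; 0% = 10 nM CXCL16 with DMSO and 100% = unstimulated wells without agonist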
APJ antag = APJ receptor antagonism; P35414; CHO-K1 APJ beta-arrestin complementation, luminescence; inhibition, % at 20 µM; actives 0.32% (n = 330,000); AID 2521;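 active = inhibition above about 40% at 20 µM, limit read from the data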;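 note: cells challenged with 10 nM apelin-13 agonist together with compound; plate controls were apelin-13 plus DMSO wells for no effect and DMSO wells lacking apelin-13 for full effect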
EBI2 antag conf = EBI2 (human) antagonism, single concentration confirmation | shares compounds with EBI2 antag | EBI2 beta-arrestin luminescence, 7a,25-OHC antagonism | inhibition, % at 5 µM | actives 29% (n = 2,400) | AID 651997;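 active = inhibition of at least 50%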
EBI2 agonist = EBI2 agonism counter-screen; shares compounds with EBI2 antag; EBI2-expressing cells, agonist mode, luminescence, 60 min; 0% vehicle, 100% 7α,25-dihydroxycholesterol control; activation, % at 5 µM; 2,400 tested, under 10 active;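 active = activation of at least 50%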
bGal counter = beta-galactosidase inhibition counter-screen; shares compounds with EBI2 antag; purified beta-galactosidase, luminescent Galacton Star, 15 min; inhibition, % at 5 µM; actives 1% (n = 2,400); AID 652176;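 active = replicate-average signal at least 3 plate SD below neutral wells, shown as high inhibition, flagging enzyme-inhibiting false positives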;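 note: 0% = DMSO wells with enzyme and 100% = wells lacking enzyme; higher means stronger loss of beta-gal luminescence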
* = called active by the depositor; / = no result shown; ! = a repeat was not active. Shown are actives, neighbours in structure and some others; about 1.5% of the full set was active somewhere.

SMILES	APJ ag	CCR6 antagonist	EBI2 antag	CXCR6 inh	APJ antag	EBI2 antag conf	EBI2 agonist	bGal counter
COC(=O)C(CO)NC(=O)C1CCCN1C(=O)CNC(=O)OCc1ccccc1 (configuration not stated)	-5	13	-4	-11	1	/	/	/
O=C(Nc1ccc(Oc2ccccc2)nc1)C1CCCCN1Cc1ccco1 (configuration not stated)	-1	15	54*	-5	4	25	0	4
Cc1ccc(CNC(=O)c2cc3c(s2)CN(Cc2ccccc2)C3)cc1	-5	10	66*	2	6	35	1	6
CCCS(=O)(=O)N1CCN(C(=O)c2ccc(-c3ccccc3)cc2)CC1	5	-5	73*	0	-5	43	1	3
CCOC(=O)c1c(NC(=O)CS(=O)(=O)c2cn(CC)c3ccccc23)sc2c1CCCCC2	-1	6	57*	11	20	36	-1	6
CCOC(=O)c1sc(NC(=O)CN2CCN(c3ccc(OC)cc3)CC2)nc1C	-1	6	-8	3	-10	/	/	/
Clc1ccc(-c2nnnn2-c2ccc(Cl)c(Cl)c2)cc1Cl	-4	20	49*	13	27	17	-2	-11
O=C(NC1CCCCCC1)c1c2c(nc3ccccc13)CCN(Cc1ccccc1)C2	-1	1	9	15	-12	/	/	/
O=C(COc1ccc([N+](=O)[O-])cc1)N1CCN(c2nnc(-c3ccccc3)c3ccccc23)CC1	-2	6	68*	11	11	36	-1	13
CCCCc1ccc(NC(=O)CSc2nc(=O)n(CCN(C)C)c3c2CCC3)cc1	-3	13	3	12	10	/	/	/
Cc1ccc(CNC(=O)/C(C#N)=C/c2ccc(C)s2)cc1	5	7	51*	5	20	32	0	-15
COc1ccc(-n2nnnc2C(c2ccccc2)N2CCN(C/C=C/c3ccccc3)CC2)cc1 (configuration not stated)	/	/	53*	9	/	41	1	-1
CCN(CC(=O)NCc1ccc(Cl)cc1)C(=O)/C=C/c1ccc(Cl)c([N+](=O)[O-])c1	4	17	21	11	-23	/	/	/
O=C(CSc1nc2ccc(Nc3nc(N4CCCC4)nc(N4CCCC4)n3)cc2s1)NCc1ccco1	3	4	49*	-2	1	18	-1	-10
COc1ccc2nc(C)cc(SCC(=O)N/N=C/c3ccc(O)c(O)c3)c2c1	-1	18	-5	-6	-23	/	/	/
COc1ccc2oc(C(=O)N3CCN(C/C=C/c4ccccc4)CC3)c(C)c2c1	3	6	46*	5	3	30	0	-11
O=c1c2ccccc2sn1-c1ccc(F)cc1	0	13	12	-5	-10	/	/	/
OCC1(CO)COC(c2ccccc2)=N1	-4	3	7	10	16	/	/	/
Cc1ccc(C)c(NC(=S)/C(=C(\[O-])c2ccc(OC(F)F)cc2)[n+]2ccccc2)c1	-5	12	-10	8	3	/	/	/
O=C(CC1CS(=O)(=O)CC1CC(=O)Nc1ccc2c(c1)OCCO2)Nc1ccc2c(c1)OCCO2 (configuration not stated)	-2	5	-6	-5	-3	/	/	/
CCOc1ccc(/C=C2\SC(N3CCCCC3)=NC2=O)cc1	0	2	74*	2	-1	50*	2	8
O=C(Nc1ccccc1)c1ccc(CN2CCC(Cc3ccccc3)CC2)cc1	-4	19	65*	11	9	32	-1	6
N#Cc1nc(COc2ccccc2)oc1N1CCC(Cc2ccccc2)CC1	-4	13	70*	12	-2	20	-1	-4
C[C@H](NC(=O)c1ccc(C(C)(C)C)cc1)C(=O)N1CCN(C/C=C/c2ccccc2)CC1	-3	21	72*	8	-7	54*	0	-13
CCCCOC(=O)C(C#N)c1nc2ccccc2nc1N1CCN(Cc2ccc3c(c2)OCO3)CC1 (configuration not stated)	-7	17	46*	25	9	18	-2	-3
SMILES	APJ ag	CCR6 antagonist	EBI2 antag	CXCR6 inh	APJ antag	EBI2 antag conf	EBI2 agonist	bGal counter
NC(=O)COc1c(-c2ccc(Br)o2)oc2ccccc2c1=O	-3	-7	5	0	0	/	/	/
Cc1nn(-c2ccccc2)c(Cl)c1C(=O)OCC(=O)NCCc1ccc(S(N)(=O)=O)cc1	-2	9	-4	4	-4	/	/	/
COC(=O)C(=Cc1ccc(OCc2ccc([N+](=O)[O-])cc2)c(OC)c1)C(=O)OC	-5	40	57*	22	9	67*	1	3
COc1ccc(C(=O)NC(=S)Nc2cc3oc4ccccc4c3cc2OC)cc1	12	1	48*	-12	0	36	0	8
CCCOc1ccc(/C=C/C(=O)N2CCN(c3ccccn3)CC2)cc1	-4	2	46*	-2	3	40	1	-1
CCN(CC)S(=O)(=O)c1cccc(NC(=O)CNc2cccc(S(=O)(=O)N3CCOCC3)c2)c1	0	1	2	-3	-2	/	/	/
O=c1[nH]c2ccccc2nc1/C=C/c1ccccc1	-3	9	0	1	-6	/	/	/
N#Cc1cc(-c2ccccc2)nc(N2CCNCC2)n1	2	7	-23	-4	-3	/	/	/
O=C1/C(=C\c2ccc(O)c(O)c2)N=C2CCCCCN12	-3	39	12	15	24	/	/	/
CN(C)N=Nc1nc2c(c(=O)n(C)c(=O)n2C)n1CC1CO1 (configuration not stated)	1	0	-7	-8	-6	/	/	/
CCc1ccc(OCC(O)CN2CCC(CN3C(=O)c4cccc5cccc(c45)C3=O)CC2)cc1 (configuration not stated)	4	-4	60*	-23	-14	24	0	2
O=C(c1ccc(-c2cc(O)c3ncccc3c2)cc1)N1CCNCC1	3	-13	-29	-26	-14	/	/	/
Cc1cc(OCC(=O)N(C)Cc2ccccc2)ccc1Br	-1	23	91*	2	14	87*	-1	8
O=C(C=Cc1ccccn1)c1ccccc1	/	39	-12	21	/	/	/	/
O=C(Nc1ccc(OC(F)(F)C(F)F)c(NC(=O)c2cccc(F)c2)c1)c1cccc(F)c1	-1	-19	8	-6	1	/	/	/
O=C(/C=C/c1ccc([N+](=O)[O-])cc1)N1CCN(c2ccccc2F)CC1	2	-10	68*	5	8	24	2	7
COc1ccc(CCN2C(=O)C(Oc3ccccc3C)C2c2ccc3c(c2)OCO3)cc1 (configuration not stated)	-2	17	55*	6	-21	24	2	3
Cc1ccc(/C=C/C(=O)N2CCN(S(=O)(=O)c3cccs3)CC2)o1	-1	1	20	-5	-9	/	/	/
